# Bioassay records (PubChem BioAssay)
# KCNQ1 block: inhibitors of human KCNQ1 potassium channel; P51787; B-score at 10 µM; 1.3% of 310,000 active; CHO-K1 KCNQ1, FluxOR thallium flux fluorescence; active compounds read high; AID 2642;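 active = compounds whose thallium flux B-score, printed positive for inhibition, exceeds three library SD while starting fluorescence stays within three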;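 also: channel opened by potassium depolarization with thallium stimulus after 20 min compound exposure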
# KCNK9 inh: human KCNK9 channel inhibition; B-score at 10 µM; Q9NPC2; 1.2% of 310,000 active; HEK293 KCNK9, FluxOR thallium flux fluorescence; active compounds read low;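 active = ratio B-score over 3 SD below the library mean, with starting fluorescence within 5 SD of its mean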;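 also: negative B-score means less thallium flux so channel inhibition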
# KCNK3 block: human KCNK3 channel inhibition, primary screen; 0.84% of 340,000 active; O14649; B-score at 10 µM; CHO-KCNK3 thallium flux, FluxOR fluorescence; active compounds read low; AID 602410;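 active = B-score under library mean minus 4 SD, starting fluorescence ratio at most library mean plus 5 SD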;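 also: more negative B-score means stronger inhibition of thallium flux through KCNK3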
# Target sequence (O14649 whole entry, looked up): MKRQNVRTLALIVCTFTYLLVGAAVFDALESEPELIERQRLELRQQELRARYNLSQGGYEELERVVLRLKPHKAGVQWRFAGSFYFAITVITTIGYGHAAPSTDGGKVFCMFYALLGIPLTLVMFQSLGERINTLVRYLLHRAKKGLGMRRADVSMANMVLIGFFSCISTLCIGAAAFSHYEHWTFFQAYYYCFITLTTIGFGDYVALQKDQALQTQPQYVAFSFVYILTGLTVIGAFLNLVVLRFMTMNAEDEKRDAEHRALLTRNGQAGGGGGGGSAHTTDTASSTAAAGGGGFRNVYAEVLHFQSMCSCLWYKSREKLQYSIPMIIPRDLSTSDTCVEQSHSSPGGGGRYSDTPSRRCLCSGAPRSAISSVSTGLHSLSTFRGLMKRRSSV
# PHOSPHO1 block: blocks human PHOSPHO1 phosphatase activity; Q8TCT1; inhibition, % at 13.3 µM; 1.1% of 290,000 active; recombinant PHOSPHO1, absorbance phosphatase assay; in the data active = inhibition above about 60%
# KCNQ1 pot: potentiates or activates the human KCNQ1 potassium channel; B-score at 10 µM; CHO-K1 KCNQ1, thallium flux FluxOR fluorescence; active compounds read high; 0.35% of 310,000 active; AID 2648; P51787;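 active = fluorescence ratio B-score, a plate-corrected score, at least three library SD, with initial intensity B-score within 5 SD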
#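 Assay system: stable KCNQ1 CHO-K1 line; medium: assay buffer, equal DMSO in all wells; timing: 90 min dye loading and 20 min compound exposure, both at room temperature; technique: kinetic FluxOR thallium fluorescence, 10-s 1-Hz baseline, 110-s post-stimulus read; read-out basis: B score of baseline-normalized fluorescence ratio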
# hERG rescue: shields human hERG channel from block by proarrhythmic agents. Q12809. CHO-hERG, FluxOR thallium flux, dofetilide IC70 present. activation (rescue from dofetilide block), less the hit threshold, % at 10 µM. 0.51% of 310,000 active;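 active = activation above the mean of controls blocked by dofetilide plus 5 SD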;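 also: thallium influx through hERG after potassium depolarization seen as dye fluorescence rise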
# Active calls of the source: *; i = inactive; . = not tested or not shown. Sampled rows, rich in hits. Any-hit rate of the full collection: about 4%.
SMILES,KCNQ1 block,KCNK9 inh,KCNK3 block,PHOSPHO1 block,KCNQ1 pot,hERG rescue
CC(C)(C)c1nnc(NC(=O)c2cc(-c3ccccc3)nc3ccccc23)s1,6*,i,i,-35.3,i,-16.5
COc1ccc(N2CSC3=C(C#N)C(c4cccs4)CC(=O)N3C2)cc1 (centres undefined),i,i,i,89.4*,i,-9.9
COCCCN(C(=O)Nc1cccc(Cl)c1)C(C)c1ccccn1 (centres undefined),i,i,i,15.0,i,-21.9
COc1ccc(Br)cc1/C=c1\sc2nc(-c3ccco3)nn2c1=O,i,i,i,-7.5,i,-3.2
COCCNC(=O)C(=O)NNC(=O)c1ccccc1OC,10*,i,i,17.9,i,-15.5
O=C1CCCCC1Sc1nnc(Cc2cccs2)n1CCc1ccccc1 (centres undefined),.,.,i,71.3*,.,.
CCOC(=O)CSc1cc(CS(=O)(=O)c2ccccc2)nc(-c2ccccc2)n1,i,i,i,18.3,i,-11.3
Nc1cc2c(cc1[N+](=O)[O-])OCCOCCOCCO2,i,i,i,48.8,i,6.4*
Cc1cc(=O)[nH]c(N=N/C(=N/Nc2ccccc2C)c2ccccc2)n1,i,i,i,92.4*,i,-9.7
CCSc1cc(C2C(C(=O)OC)=C(C)NC3=C2C(=O)CCC3)c(C)o1 (centres undefined),i,i,i,101.7*,i,-1.8
CCOc1ccc(NC(=O)CSc2nnc(C3CC3)n2C)cc1,i,i,i,1.7,i,-4.9
CC(C)(C)c1ccc(OCC(O)CSc2ncn[nH]2)cc1 (centres undefined),i,i,i,79.7*,i,-2.1
CC1CCN(C(=S)NC(=O)c2ccc(C(C)(C)C)cc2)CC1,i,i,i,.,29*,13.6*
CCc1ccc(-n2c(Cn3nc(C(F)(F)F)cc3C)n[nH]c2=S)cc1,i,i,i,88.9*,i,-7.9
C=CCNc1nnc(SC2CC(=O)N(c3ccc(OCCC)cc3)C2=O)s1 (centres undefined),i,i,i,99.8*,i,-4.6
Cc1ccc(S(=O)(=O)N(C)c2c(C)ccc(S(N)(=O)=O)c2C)cc1,i,i,i,5.8,i,-12.2
Cc1ccc(S(=O)(=O)NC(CC(C)C)C(=O)Oc2ccc3c4c(c(=O)oc3c2)CCC4)cc1 (centres undefined),6*,i,i,60.5*,i,-7.2
CCCc1nnc(NC(=O)CN2CCOCC2)s1,i,i,i,30.5,i,12.2*
CCC1CCCCN1CCCNC(=O)c1cn(C)c2ccc(S(=O)(=O)N3CCOCC3)cc2c1=O (centres undefined),i,i,i,22.6,i,-9.2
O=C(Cc1ccccc1)NN1C(=O)c2ccccc2C1=O,i,i,i,27.9,i,-16.0
CCOC(=O)N1CCN(C(=O)COc2ccc3c(c2)C(=O)CC2(CCN(C(C)=O)CC2)O3)CC1,i,i,i,36.3,i,-10.4
CC(C)Oc1ccccc1-c1cc(C(=O)N/N=C/c2cccnc2)c2ccccc2n1,i,i,i,12.3,i,-18.2
CCOC(=O)C1CCN(C(=O)c2cccnc2)CC1,i,i,i,1.8,i,0.4
Cc1nn(C)cc1CN(C)C(=O)c1cc(COc2ccc(F)cc2F)on1,i,i,i,64.2*,i,-10.5
CCCN1CCN(c2ncnc3scc(C4COc5ccccc5O4)c23)CC1 (centres undefined),i,i,i,37.8,i,-16.4
SMILES,KCNQ1 block,KCNK9 inh,KCNK3 block,PHOSPHO1 block,KCNQ1 pot,hERG rescue
CCCn1c(N)c(N(CCOC)C(=O)c2ccc(N3CCCC3=O)cc2)c(=O)[nH]c1=O,i,i,i,.,i,-15.2
C=CCNc1nc(N2CCCCC2)c(C#N)c2c1CN(Cc1ccccc1)CC2,i,i,-11.3*,5.7,i,-18.6
Oc1ccc2ccccc2c1CN1CCOCC1,i,i,i,74.5*,i,-5.7
COc1ccc(OCc2cc(C(=O)N3CCC(c4ccccc4)CC3)no2)c(Cl)c1,i,i,i,14.5,i,-4.8
Cc1cc(C)cc(N(CC(=O)NCc2ccco2)C(=O)c2snc(C(N)=O)c2N)c1,i,i,i,-2.3,i,-0.8
CC[C@H](C)/C=C/C1=CC2=C(Cl)C(=O)[C@@]3(C)OC(=O)C(C(=O)[C@H](C)[C@@H](C)O)=C3C2=CO1,6*,i,i,.,i,-29.9
Cc1ccnc(Nc2nc(-c3ccc(O)c(O)c3)cs2)c1,i,i,i,14.1,i,-30.1
Oc1c(Br)cc(Br)cc1C=Nc1ccc2[nH]ncc2c1,i,-7.69*,i,34.7,10*,5.4*
CCOC(=O)c1sc(=NC(=O)/C=C/c2ccccc2)n(C)c1C,12*,i,i,19.5,i,-9.8
COc1ccc(-c2ccc(/C=N/N3C(=O)C4C5C=CC(C6CC56)C4C3=O)o2)c([N+](=O)[O-])c1 (centres undefined),i,i,i,-9.7,i,-15.8
C1CN(c2nc3nonc3nc2N2CCSCC2)CCO1,i,i,i,31.6,i,-11.2
O=C1CCN2C=Nc3cccc4ccc1c2c34,25*,i,i,20.5,i,-47.8
S=c1nn[nH]n1C12CC3CC(CC(C3)C1)C2,i,i,i,101.6*,9*,13.8*
Cc1ccccc1NC1=NC(=S)N(c2ccccc2)C12CCOC(C)(C)C2 (centres undefined),i,i,i,12.1,i,-9.7
CCc1nnc(NC(=O)CSc2nnc(COc3ccccc3)n2Cc2ccccc2)s1,i,i,i,60.5*,i,-13.9
CC1(c2ccc(OC(F)F)cc2)NC(=O)N(CC(=O)Nc2ccccc2)C1=O (centres undefined),i,i,i,40.5,i,-10.2
Cc1cc(N2CCOCC2)nc(N2CCOCC2)n1,i,i,i,19.9,i,-3.8
O=C(CCNc1ccc(F)cc1)c1cccc([N+](=O)[O-])c1,6*,i,i,-4.0,i,-18.4
CCCCC(=Nc1ccccc1OC)C1=C(O)CC(c2ccccc2)CC1=O (centres undefined),7*,i,i,-23.7,i,-11.8
Nc1nnc(SCc2ccc(F)cc2)n1-c1ccccc1,i,i,i,15.0,i,-4.5
CC1=Nc2ccc3ccccc3c2C1(C)C,i,i,i,62.9*,i,-6.2
CCCS(=O)(=O)c1c(S(=O)(=O)CCC)c2ccc(C(N)=O)cn2c1C(=O)c1ccc(OC)cc1,i,i,i,60.1*,i,-12.5
O=C(NC(=S)Nc1ccccc1)c1cc(-c2ccccc2)nc2ccccc12,i,i,i,37.9,33*,4.3
